# Test results from ChEMBL document CHEMBL1121856, “Sulfur analogues of psychotomimetic agents. Monothio analogues of mescaline and isomescaline” (J Med Chem, 1981).
# How the values were obtained:
# [1] = molecular target: T1, monoamine oxidase (bovine plasma amine oxidase) (Bos taurus, UniProt P21398+P56560); assay: In vitro bovine plasma monoamine oxidase deamination with semicarbazide; type: cell-free; settings: cattle, with semicarbazide (concentration not stated), read-out: MAO deamination
# T1 sequence (P56560 whole entry): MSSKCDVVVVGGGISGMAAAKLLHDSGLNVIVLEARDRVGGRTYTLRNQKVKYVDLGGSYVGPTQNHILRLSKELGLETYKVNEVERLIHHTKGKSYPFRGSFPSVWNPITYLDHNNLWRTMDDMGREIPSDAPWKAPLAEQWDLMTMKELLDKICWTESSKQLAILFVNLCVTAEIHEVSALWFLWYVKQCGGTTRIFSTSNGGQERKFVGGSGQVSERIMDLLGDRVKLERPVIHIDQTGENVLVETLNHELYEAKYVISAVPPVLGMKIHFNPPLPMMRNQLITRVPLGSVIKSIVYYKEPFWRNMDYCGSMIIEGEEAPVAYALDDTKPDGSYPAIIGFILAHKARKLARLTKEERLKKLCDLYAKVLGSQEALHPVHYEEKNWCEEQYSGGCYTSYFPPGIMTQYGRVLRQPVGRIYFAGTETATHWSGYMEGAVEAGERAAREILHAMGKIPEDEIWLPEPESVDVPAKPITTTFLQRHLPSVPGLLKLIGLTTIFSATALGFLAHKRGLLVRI
# T1 sequence (P21398 whole entry): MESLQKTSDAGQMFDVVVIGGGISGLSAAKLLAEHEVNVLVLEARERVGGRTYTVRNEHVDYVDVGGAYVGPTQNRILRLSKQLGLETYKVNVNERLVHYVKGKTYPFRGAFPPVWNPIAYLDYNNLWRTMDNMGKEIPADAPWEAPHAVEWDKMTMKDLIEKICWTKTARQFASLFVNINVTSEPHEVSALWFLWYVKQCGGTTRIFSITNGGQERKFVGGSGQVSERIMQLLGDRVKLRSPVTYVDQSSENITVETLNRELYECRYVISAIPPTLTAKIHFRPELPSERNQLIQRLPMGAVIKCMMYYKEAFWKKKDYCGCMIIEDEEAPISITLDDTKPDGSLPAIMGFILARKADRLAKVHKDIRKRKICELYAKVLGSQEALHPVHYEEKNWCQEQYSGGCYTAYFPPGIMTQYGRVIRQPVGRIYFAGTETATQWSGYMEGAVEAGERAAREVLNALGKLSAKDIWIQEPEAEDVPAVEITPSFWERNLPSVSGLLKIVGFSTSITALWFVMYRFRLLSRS
# Procedure, shortened: (§1)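 Amines at 50 μM in 0.1 M phosphate buffer, pH 7.4, with 0.01 unit bovine plasma MAO and 50 μM semicarbazide, in duplicate, 1 h at 37 °C. Stopped with 0.5 N NaOH, internal standard added, extracted into CH2Cl2. Remaining amine measured by GC as heptafluorobutyryl derivatives, quantitated by peak-height ratio against enzyme-free standards.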
# [2] = molecular target: T1, monoamine oxidase (bovine plasma amine oxidase); assay: In vitro bovine plasma monoamine oxidase deamination without semicarbazide; type: cell-free; settings: cattle, read-out: MAO deamination
# Procedure, shortened: as §1, with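 “MAO, no” for “MAO and 50 μM”, “GC (OV-101, 185 °C)” for “GC”, “standards prepared without enzyme.” for “enzyme-free standards.”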
# [3] = species on record: Homo sapiens; assay: Compound was tested for the psychotropic effect in human (activity is expressed in mescaline unit); type: functional
# Procedure, shortened: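 Healthy adult volunteers (32–65 y, experienced with psychotropic drugs) received the hydrochloride orally. Dosing began at 2 mg and rose in small increments (1.6:1) at trials spaced about 1 week apart until an effective level was found. Mescaline units are the effective dose of mescaline divided by that of the compound, both determined in man. A "less than" value means no activity at doses that would give that MU.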
SMILES,metabolised [1],metabolised [2],Human potency [3]
COc1ccc(CCN)cc1OC,16%,64%,<1 MU
COc1cc(CCN)cc(SC)c1OC,–,60%,6 MU
COc1c(CCN)ccc(SC)c1OC,–,40%,<2 MU
COc1ccc(CCN)c(OC)c1SC,–,31%,<2 MU
COc1cc(CCN)cc(OC)c1SC,–,56%,12 MU
COc1ccc(CCN)c(OC)c1OC,4%,55%,<1 MU
COc1ccc(CCN)c(SC)c1OC,10%,78%,<2 MU
COc1cc(CCN)cc(OC)c1OC [MESCALINE],1%,21%,1 MU
